An excerpt weighted towards active compounds, which were near 9.6% of everything screened.
HCT116 bCat-KO – primary screen for growth suppressors in beta-catenin knockout HCT116 cells (colon tumor, human). HCT116 beta-catenin knockout viability, CellTiter-Glo, 60 h; hits give low values. viability, % at 10 µM. actives 1.5% (n = 140,000). AID 818, 2007;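 active = viability at or under a set limit, the compound median less 4 SD, cut at about 6% in these data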;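 note: 0% = Hyamine 1622 control at 20 µM and 100% = untreated cell control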
HCT116 PTEN-null – growth suppression of PTEN-null HCT116, primary screen, cell-based, CellTiter-Glo. AID 827, 2007. viability, % at 10 µM. HCT116 PTEN-null viability, 60 h; hits give low values. actives 1.2% (n = 140,000);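 active = viability at or below a set limit, 4 SD under the median of all tested compounds, cut at about 3.7% in these data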;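 note: PTEN knockout HCT116 line with beta catenin targeted HCT116 as companion control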
L major viab – Leishmania major promastigote growth inhibition, primary screen. Leishmania major promastigotes, resazurin fluorescence viability. inhibition, % at 10 µM. actives 9% (n = 200,000). AID 1063, 2008; in the data active = inhibition above about 50%;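 note: promastigotes grown with compound for 44 hours at 28 °C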
PMI act satM6P – human PMI activators, high substrate, primary screen, biochemical, fluorescence intensity, near-saturating mannose 6-phosphate; Mannose-6-phosphate isomerase (Homo sapiens), P34949; AID 1216, 2008; actives 0.34% (n = 190,000); activation factor at 20 µM; coupled PMI enzyme assay, resazurin fluorescence, 20 min; hits give high values; 1 = untreated enzyme, 0 = substrate-free blank;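 active = activation factor of 2 or more at 20 µM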
Target sequence (P34949 whole entry, looked up): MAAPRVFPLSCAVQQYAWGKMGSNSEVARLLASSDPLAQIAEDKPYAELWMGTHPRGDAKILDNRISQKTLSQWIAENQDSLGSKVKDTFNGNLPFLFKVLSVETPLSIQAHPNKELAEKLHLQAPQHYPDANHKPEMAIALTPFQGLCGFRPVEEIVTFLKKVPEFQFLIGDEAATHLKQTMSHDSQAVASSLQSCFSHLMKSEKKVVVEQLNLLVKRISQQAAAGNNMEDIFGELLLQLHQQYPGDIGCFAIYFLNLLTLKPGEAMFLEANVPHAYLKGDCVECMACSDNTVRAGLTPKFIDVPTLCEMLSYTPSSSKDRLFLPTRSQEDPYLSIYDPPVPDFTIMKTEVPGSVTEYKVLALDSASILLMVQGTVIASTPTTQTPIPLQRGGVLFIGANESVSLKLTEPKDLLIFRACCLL
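Test system – human PMI in coupled enzyme assay · Timing – 20 min incubation at room temperature · Detection – Diaphorase-driven resazurin-to-resorufin fluorescence, excitation 544, emission 590 nm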
PMI act – activators of human PMI, primary screen, biochemical, fluorescence intensity, near-Km mannose 6-phosphate | Mannose-6-phosphate isomerase (Homo sapiens), P34949 | purified human PMI, coupled resazurin fluorescence, 20 min; hits give high values; 1 = vehicle control, 0 substrate-free wells | activation factor at 20 µM | actives 0.005% (n = 190,000) | AID 1214, 2008;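 active = activation factor of 2 or more at 20 µM, relative to plate controls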
* = called active by the depositor; x = not tested or not shown.

SMILES	HCT116 bCat-KO	HCT116 PTEN-null	L major viab	PMI act satM6P	PMI act
CCC(C)C(NC(N)=O)C(=O)Nc1ccc(C)c(Cl)c1 (stereo not given)	89	94	58*	1.2	1
CCCN(CCC)C1=N/C(=C\c2ccco2)C(=O)N1c1ccccc1	82	83	49	1.6	1.3
COC(=O)[C@@]1(Cc2ccc(OC)cc2)[C@H]2c3cc(C(=O)N4CCCC4)n(Cc4ccc(OC)c(OC)c4)c3C[C@H]2CN1C(=O)c1ccccc1	38	32	34	0.9	0.9
Cc1onc(-c2c(F)cccc2Cl)c1C(=O)Nc1cccc(Cn2cccn2)c1	75	73	63*	1	0.9
CCN1CCN(C(=O)C(C)Nc2cc(Cl)c(OC)cc2OC)CC1 (stereo not given)	x	x	1	0.3	0.7
CC(=O)OC1CCC2(C)C(COc3ccc4ccc(=O)oc4c3)C(C)(O)CCC2C1(C)C (stereo not given)	67	67	99*	0.9	1
CCOc1ccc(C(=O)C(CCC(CN(C)C)C(=O)c2ccc(OCC)cc2)CN(C)C)cc1 (stereo not given)	1.1*	1.3*	100*	0.9	1
Cc1ccc(-c2ccc(/C=C3\C(=O)ON=C3c3ccccc3)o2)c([N+](=O)[O-])c1	36	52	98*	0.9	0.9
COc1ccc(-n2c(SCC(=O)Nc3nccs3)nc3c(c2=O)SC(C)C3)cc1 (stereo not given)	85	90	10	0.8	0.9
CCOc1ccc(-n2nc3c(Cl)nnc(C)c3c2C)cc1	110	96	1	1	1
C/C(=N\NC(=O)c1ccc(Cn2cc(Br)cn2)o1)c1cccc(NC(=O)C(C)C)c1	108	106	90*	0.9	1
COc1ccc(C2SCCN2C(=S)Nc2cccc(Cl)c2)cc1 (stereo not given)	88	86	80*	1	0.9
NC(=O)c1ccc(NC(=O)Cc2csc(-c3ccccc3)n2)cc1	x	x	-1	1	1
CN1CCN(C2=Nc3cc(F)ccc3Cc3ccccc32)CC1	x	x	x	1	1
Cc1c(NC(=O)COC(=O)CCC(=O)c2ccc(Cl)cc2)c(=O)n(-c2ccccc2)n1C	x	x	-9	1	1
COc1ccc(OC)c(-c2cc(C(=O)Nc3c(C)nn(Cc4ccc(Cl)cc4)c3C)no2)c1	63	57	52*	1	0.9
O=C(CSc1ccc2nnc(-c3ccc(Cl)cc3)n2n1)N1CCCc2ccccc21	2.4*	2.2*	14	1.3	1.2
Cc1cc(C)cc(N(C(C)C(=O)NCc2ccc3c(c2)OCO3)S(C)(=O)=O)c1 (stereo not given)	x	x	9	1.1	1.1
c1ccc(Nc2nc(N3CCCCC3)nc(N3CCCCC3)n2)cc1	81	86	26	0.9	0.9
O=C(Cc1cccs1)NCCN1CCOCC1	93	103	50*	1.1	1
CCCCNC(=S)N1CCn2cccc2C1c1ccc(F)cc1 (stereo not given)	x	x	52*	0.9	1
COc1ccc(-c2ccc(/C=N/NC(=O)c3cccnc3)o2)c([N+](=O)[O-])c1	88	98	75*	0.9	1
COC(=O)C(Cc1ccccc1)NC(=O)c1cccc(S(=O)(=O)N(C)C)c1 (stereo not given)	x	x	3	0.9	0.9
COc1ccccc1NS(=O)(=O)c1ccc(N/N=C/C=C/c2ccccc2[N+](=O)[O-])c([N+](=O)[O-])c1	x	x	50*	0.9	0.9
COC(=O)C1=C(C)N=C2SC(C#N)=C(N)N2C1c1ccc(OCc2ccccc2)cc1 (stereo not given)	67	65	98*	0.9	0.8
SMILES	HCT116 bCat-KO	HCT116 PTEN-null	L major viab	PMI act satM6P	PMI act
Cc1csc(N(C(=O)c2ccc(S(=O)(=O)N(C)C)cc2)c2ccccc2)n1	88	82	-3	1	1
CCOC(=O)C1CNc2cc(S(=O)(=O)CC)ccc2O1 (stereo not given)	x	x	-7	1	0.9
CC(=O)Nc1ccc(S(=O)(=O)N2CCSC2c2ccccc2Cl)cc1 (stereo not given)	88	89	64*	1	1.1
CC1=C/C(=N\OS(=O)(=O)c2ccccc2)C(C)=CC1=O	1.8*	1.7*	100*	0.1	-0.1
O=C(N/N=C\c1ccc(Cl)s1)c1ccc(Cn2cccn2)o1	93	101	5	1	1
CCOC(=O)N1CCN(C(=O)c2ccc(NC(=O)c3ccc(C)cc3)cc2)CC1	95	109	-6	1	1
C=CCSc1nnc2nc3[nH]c4c(C)cccc4c3nn12	84	76	72*	1	1
COc1cccc(/C=N\NC(=O)c2ccc(Cn3cc(Br)c([N+](=O)[O-])n3)o2)c1O	x	x	100*	1.3	1.1
COC(=O)c1ccccc1NC(=O)C(C)c1ccc([N+](=O)[O-])cc1 (stereo not given)	x	x	2	0.9	0.9
O=C(COC(=O)/C=C/c1ccc(Cl)cc1)Nc1ccc2c(c1)OCCO2	101	109	51*	1	0.9
Cc1ccc(-c2nnc(Nc3ccc4c(c3)OCO4)c3ccccc23)cc1S(=O)(=O)NCCO	65	58	77*	1	0.9
COc1ccc(-c2csc3nc(-c4ccc(C)cc4)oc(=O)c23)cc1OC	1.7*	1.8*	-2	1	0.9
O=C(c1ccc2snnc2c1)N1CCSCC1	101	102	-2	2.6*	1.8
CCCn1cc(CN2CCCC(C(=O)c3cccc(OC(C)C)c3)C2)c(C)n1 (stereo not given)	x	x	74*	1	1
O=C(NN1CCOCC1)c1cc(S(=O)(=O)Nc2cccc(C(F)(F)F)c2)ccc1Cl	88	74	-8	0.9	0.9
CN1CCN(S(=O)(=O)c2ccc3c4c(cccc24)C(=O)N3)CC1	89	108	6	0.7	0.9
COc1cccc(C2/C(=C(\O)c3c(C)nc4c(C)cccn34)C(=O)C(=O)N2CCCN(C)C)c1 (stereo not given)	x	x	x	1	1.1
CN(C)CC(C)(C)CNS(=O)(=O)c1ccc(OC(F)(F)F)cc1	x	x	-2	1	1.1
COc1ccc(NC(=O)c2ccc(CN3CCN(c4ccccc4)CC3)cc2)cc1OC	82	93	3	0.8	0.8
COc1cc(OC)c2c(O)c3c(c(-c4c5c(c(O)c6c(OC)cc(OC)cc46)CO[C@@H](C)[C@H]5O)c2c1)[C@H](O)[C@H](C)OC3	x	x	-6	0.5	0.9
C=CCNCCCCOc1cccc(Br)c1	x	x	96*	0.9	1
O=C(c1cccc(N2C(=O)C3CC=CCC3C2=O)c1)N1CCCc2ccccc21 (stereo not given)	x	x	-7	1	1
CC(=O)N1CCN(C(=S)c2ccc(N(C)C)cc2)CC1	97	101	-8	1	1
Cc1ccc(-c2[nH]nc(N)c2N=Nc2cccc(Cl)c2C)cc1	12	8	23	1	1
Cn1ccnc1C(=O)c1ccc(S(=O)(=O)N2CCCC2)cc1	x	x	-13	1.1	1.2
CN=C1SC(CC(=O)Nc2c(C)cccc2C)C(=O)N1/N=C/c1cccs1 (stereo not given)	106	98	55*	1.1	1.1
CCC(C)C(NC(=O)OC(C)(C)C)C(=O)NC(C)C(N)=O (stereo not given)	x	x	-5	1	1

Screens as filed in PubChem BioAssay.
